Read-outs that look alike come from different tables or passages of the source. One block for each compound: values may come before it.
Key:
[1] = Phase 1 disposition study: metabolite radioprofiling in plasma and feces; assay type: in vivo, human; conditions: for Percent dose mean excreted in feces: single oral 100 mg 14C-evacetrapib
In short: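 Samples came from five healthy males after a single oral 100 mg dose (~100 μCi 14C). Plasma, feces and urine were extracted, dried and reconstituted in DMSO/acetonitrile/10 mmol/L ammonium acetate (1:3:3). Metabolites were separated by HPLC, and fractions were counted to build radiochromatograms. Structures were identified by LC/MS and LC/MS/MS (ion trap, plus Orbitrap accurate mass) in positive ion mode.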

CYP2C8 (rCYP2C8) = molecular target: T1, CYP2C8 (rCYP2C8) (Homo sapiens, UniProt P10632); test: Substrate depletion by human recombinant CYP2C8; assay type: in vitro ADME; conditions: human, recombinant CYP2C8 Supersomes (insect cell microsomes)
T1 sequence (P10632 1-490): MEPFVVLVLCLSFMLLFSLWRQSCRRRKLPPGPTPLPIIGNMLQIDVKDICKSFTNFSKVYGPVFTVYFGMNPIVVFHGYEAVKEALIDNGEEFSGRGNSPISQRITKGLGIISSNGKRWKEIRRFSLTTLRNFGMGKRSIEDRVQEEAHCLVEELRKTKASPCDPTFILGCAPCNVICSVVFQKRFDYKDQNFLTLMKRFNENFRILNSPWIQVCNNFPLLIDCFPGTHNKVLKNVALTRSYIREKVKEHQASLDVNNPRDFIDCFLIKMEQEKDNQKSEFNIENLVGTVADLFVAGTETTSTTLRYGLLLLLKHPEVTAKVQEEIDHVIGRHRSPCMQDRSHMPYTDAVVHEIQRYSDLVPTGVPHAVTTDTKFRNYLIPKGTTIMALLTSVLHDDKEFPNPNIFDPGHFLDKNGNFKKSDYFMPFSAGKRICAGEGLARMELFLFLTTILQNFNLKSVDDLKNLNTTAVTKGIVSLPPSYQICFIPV
In short: (§1)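 Human recombinant CYPs were insect-cell microsomes, with CYPb5 co-expressed if available, plus a no-CYP membrane control. Test compound (30 or 300 nmol/L) was incubated with matrix (0.25 mg/mL) and buffer. NADPH (1 mmol/L) started the reaction, and acetonitrile with internal standard stopped it after 5 or 30 min. CLint came from −kdep and the amount of rCYP, scaled to HLM by relative activity factor.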

rCYP2C8 = molecular target: T2, rCYP2C8 (Homo sapiens, UniProt P10632); test: Substrate depletion by human recombinant CYP2C8; assay type: in vitro ADME; conditions: rCYP2C8
T2 sequence (P10632 1-490): T1 sequence (P10632 1-490)
In short: as §1

[2] = Phase 1 disposition study: excretion and mass balance; assay type: in vivo, human
In short: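 Five healthy males received a single oral 100 mg dose containing ~100 μCi 14C-label. Urine and feces were collected to 216 h, and expired air at selected times to 48 h for 14CO2. Radioactivity was counted by liquid scintillation, either directly (urine, expired air) or after combustion (feces). Cumulative fraction of dose was summed over collection periods.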

[3] = ref Mantlo and Escribano [2014]; Cannady 2013; cited from earlier work
CYP3A (rCYP3A4) = CYP3A (rCYP3A4) (Homo sapiens, UniProt P08684); test: Substrate depletion by human recombinant CYP3A4; assay type: in vitro ADME
In short: as §1

[4] = patients with dyslipidemia, alone or with statins; ref Nicholls et al. [2011]; cited from earlier work
[5] = assay type: in vivo, human; conditions: for % AUC(tlast–∞): geometric mean (range)
In short: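 Five healthy males received a single oral 100 mg dose containing ~100 μCi 14C-label, with blood sampled to 192 h. Plasma parent was measured by LC/MS/MS (range 1–1000 ng/mL). Total radioactivity was counted by liquid scintillation, directly in plasma and after combustion for whole blood. Parameters were derived noncompartmentally. Adverse events were recorded.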

[6] = Phase 1 DDI study with ketoconazole in healthy subjects; assay type: in vivo, human; conditions: for Ratio of geometric LS means, AUC(0–∞), evacetrapib + ketoconazole versus evacetrapib (90% CI) / Ratio of geometric LS means, Cmax, evacetrapib + ketoconazole versus evacetrapib (90% CI): 100 mg evacetrapib, 400 mg ketoconazole daily; for CL/F: geometric mean (% CV)
In short: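 Twelve fasted healthy adults of both sexes (18–65 y, BMI 18–32 kg/m2) took part in a fixed-sequence study. Period 1 was a single oral 100 mg of test compound, sampled predose to 168 h. After a ≥14-day washout, Period 2 was ketoconazole 400 mg daily for 14 days with 100 mg test compound on Day 5, sampled for 240 h. Plasma LC/MS/MS range was 1–1000 ng/mL. Analysis was noncompartmental, with log ANOVA (treatment fixed, subject random) and 90% CIs; tmax was compared by Wilcoxon test. Adverse events were recorded.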

[7] = Phase 1 DDI study with gemfibrozil in healthy subjects; assay type: in vivo, human; conditions: for Ratio of geometric LS means, AUC(0–τ), evacetrapib + gemfibrozil versus evacetrapib (90% CI) / Ratio of geometric LS means, Cmax, evacetrapib + gemfibrozil versus evacetrapib (90% CI): 130 mg QD, 600 mg gemfibrozil BID
[8] = Substrate depletion in human liver microsomes; assay type: in vitro ADME; conditions: both, human, human liver microsomes
[9] = tested on: Human liver microsomes (HLMs); test: Substrate depletion in human liver microsomes; assay type: in vitro ADME; conditions: largest k calculated, used to approximate first-order conditions; HLMs 0.25 mg/mL
[10] = ref Mantlo and Escribano [2014]; Cannady 2013; cited from earlier work; remark: listed apart in the source
[11] = male, human, plasma, oral, 100 mg
[12] = both, human, plasma, oral, 100 mg
[13] = both, human, plasma, oral, 400 mg
[14] = both, human, plasma, oral, 130 mg

Sequence of CYP3A (rCYP3A4) (P08684 whole entry): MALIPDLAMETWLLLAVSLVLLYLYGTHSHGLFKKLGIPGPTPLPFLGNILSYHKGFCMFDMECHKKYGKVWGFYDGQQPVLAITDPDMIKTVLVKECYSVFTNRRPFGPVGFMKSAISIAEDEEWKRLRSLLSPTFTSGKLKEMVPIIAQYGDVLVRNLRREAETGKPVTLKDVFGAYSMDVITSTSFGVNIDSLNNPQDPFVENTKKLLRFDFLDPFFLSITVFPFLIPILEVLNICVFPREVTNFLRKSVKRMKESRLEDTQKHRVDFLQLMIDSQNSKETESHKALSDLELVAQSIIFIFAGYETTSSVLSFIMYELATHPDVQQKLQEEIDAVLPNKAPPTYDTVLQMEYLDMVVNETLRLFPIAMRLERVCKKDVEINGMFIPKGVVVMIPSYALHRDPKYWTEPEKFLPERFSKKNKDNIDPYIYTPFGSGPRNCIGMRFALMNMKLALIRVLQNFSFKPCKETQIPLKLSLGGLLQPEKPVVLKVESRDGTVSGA

- radioactive peaks in plasma ([1]; 24-h plasma samples, detected in only 3 subjects): only quantifiable radioactive peak
- dose eliminated via CYP-mediated (oxidative) metabolism ([1]; from fecal metabolites): Approximately 70%
- Dose eliminated in the select feces through 192 h postdose ([1]; percent dose mean): 89.86%
- Percent dose mean excreted in feces [1]: 17 % of the dose
- Percent dose mean excreted in feces ([1]; listed as Evacetrapib): 16.80 % of the dose
- microsomal CLint (CYP2C8 (rCYP2C8)): 19.9 µL/min/mg
- CLint (rCYP2C8): 0.712 μL × min^−1 × pmol CYP^−1
- −kdep (rCYP2C8): 0.000707 s⁻¹
- dose excreted in feces ([2]; mean (±SD), up to 216 h): 93.1 % of the dose
- dose excreted in urine ([2]; mean (±SD), up to 216 h): 2.30 % of the dose
- levels of radioactivity in expired air ([2]; samples up to 48 h): negligible
- microsomal CLint (CYP3A (rCYP3A4); human, recombinant CYP3A4 Supersomes (insect cell microsomes)): 186 µL/min/mg
- CLint (CYP3A (rCYP3A4); rCYP3A4 representing CYP3A): 4.257 μL × min^−1 × pmol CYP^−1
- −kdep (CYP3A (rCYP3A4); rCYP3A4 representing CYP3A): 0.002608 s⁻¹
- Average (%) of total radioactivity attributed to evacetrapib ([5]; based on AUC(0–36), plasma): 66%
- Average (%) of total radioactivity attributed to evacetrapib ([5]; based on AUC(0–∞), plasma): 52%
- Average (%) of total radioactivity attributed to evacetrapib ([5]; based on Cmax, plasma): 82%
- % AUC(tlast–∞) ([5]; blood total radioactivity, N = 4): 21 (18–24) ^2%
- association of evacetrapib-related material with red blood cells ([5]; from blood-to-plasma radioactivity ratios and hematocrit): negligible
- AUC(0-t) [5, 11]: 6250 ng·h/mL
- Cmax [5, 11]: 777 ng/mL
- Vd/F [5, 11]: 564 L
- half-life [5, 11]: 32.3 h
- AUC(0-inf) ([5]; male, human, plasma, po, 100 mg): 8250 ng·h/mL
- CL/F ([5]; plasma evacetrapib, geometric mean (CV)): 12.1 (20) L/h
- % AUC(tlast–∞) ([5]; plasma evacetrapib): 1 (0–4) %
- % AUC(tlast–∞) ([5]; plasma total radioactivity): 19 (13–26) %
- Ratio of geometric LS means, AUC(0–∞), evacetrapib + ketoconazole versus evacetrapib (90% CI) [6]: 2.37
- Ratio of geometric LS means, Cmax, evacetrapib + ketoconazole versus evacetrapib (90% CI) [6]: 1.94
- Ratio of geometric LS means, AUC(0–∞), evacetrapib + ketoconazole versus evacetrapib (90% CI) ([6]; listed as Evacetrapib): 2.37 (1.77, 3.18)
- Ratio of geometric LS means, Cmax, evacetrapib + ketoconazole versus evacetrapib (90% CI) ([6]; listed as Evacetrapib): 1.94 (1.39, 2.72)
- AUC(0-inf) [6, 12]: 5260 ng·h/mL
- Cmax [6, 12]: 332 ng/mL
- Tmax [6, 12]: 3 h
- Vd/F [6, 12]: 861 L
- Tmax [6, 13]: 3 h
- Vd/F [6, 13]: 592 L
- half-life [6, 13]: 63.2 h
- CL/F ([6]; evacetrapib alone): 19.0 (51) L/h
- CL/F ([6]; with 400 mg ketoconazole): 8.24 (57) L/h
- difference in median tmax between treatments ([6]; with versus without ketoconazole): no difference
- Ratio of geometric LS means, AUC(0–τ), evacetrapib + gemfibrozil versus evacetrapib (90% CI) [7]: 0.996
- Ratio of geometric LS means, Cmax, evacetrapib + gemfibrozil versus evacetrapib (90% CI) [7]: 1.02
- Ratio of geometric LS means, AUC(0–τ), evacetrapib + gemfibrozil versus evacetrapib (90% CI) ([7]; listed as Evacetrapib): 0.996 (0.922, 1.08)
- Ratio of geometric LS means, Cmax, evacetrapib + gemfibrozil versus evacetrapib (90% CI) ([7]; listed as Evacetrapib): 1.02 (0.933, 1.11)
- Tmax ([7]; both, human, plasma, oral): 3 h
- AUC [7, 14]: 11300 ng·h/mL
- Cmax [7, 14]: 1270 ng/mL
- Tmax [7, 14]: 4 h
- difference in median tmax between treatments ([7]; with versus without gemfibrozil): no significant difference
- microsomal CLint [8]: 138 µL/min/mg
- substrate depletion rate constant k in HLMs [9]: 0.0345 min⁻¹
Compound: Cc1cc(C)c2c(c1)[C@@H](N(Cc1cc(C(F)(F)F)cc(C(F)(F)F)c1)c1nnn(C)n1)CCCN2C[C@H]1CC[C@H](C(=O)O)CC1 [evacetrapib]
- fraction of evacetrapib eliminated by CYPs ([1]; used in the static model): ~1 For determinations of fm, CYP3A4-mediated metabolism was considered to represent total CPY3A-mediated metabolism AUCi/AUC = 1/(1-fmCYP3A × fraction of evacetrapib eliminated by CYPs) where the fraction of evacetrapib eliminated by CYPs is approximately 0.7.
- protein binding [3]: high
- HDL-C levels [4]: increased
- LDL-C levels [4]: decreased
- changes in blood pressure, aldosterone, cortisol, or electrolytes [4]: without producing substantial changes
- treatment-emergent adverse events (TEAEs) reported ([5]; reported by 2 of 5 subjects, single 100-mg dose): 5
- AEs related to evacetrapib as judged by the investigator ([5]; single 100-mg dose): Three
- severity of all AEs ([5]; single 100-mg dose): mild
- TEAEs considered mild ([6]; evacetrapib alone or in combination with ketoconazole): 16
- TEAEs reported ([6]; evacetrapib alone or in combination with ketoconazole, reported by 5 subjects): 18
- AEs considered to be related to the study drug ([7]; 5 of 24 subjects who received evacetrapib alone and/or with gemfibrozil): 10
- severity of all AEs ([7]; human, in vivo): mild
- AEs reported ([7]; whole study, reported by 12 subjects): 28
- drug solubility [10]: poor

Compound: CC(=O)N1CCN(c2ccc(OCC3COC(Cn4ccnc4)(c4ccc(Cl)cc4Cl)O3)cc2)CC1 (stereo not shown) [ketoconazole, reference compound]
- TEAEs considered moderate ([6]; reported by subjects who received ketoconazole alone): 2

From publication PMC4618649 (Pharmacology Research & Perspectives, 2015)
